Source: ChEMBL document CHEMBL3046857, “Novel inhibitors of the mitochondrial respiratory chain: oximes and pyrrolines isolated from Penicillium brevicompactum and synthetic analogues” (J Agric Food Chem, 2005)

Legend:
[1] = biological target: T1, NADH-ubiquinone oxidoreductase chain 1 (Bos taurus, UniProt P03887); test: Inhibition of Bos taurus (beef) heart NAD1 assessed as NADH oxidase activity
In short: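 Beef heart submitochondrial particles, diluted to 0.5 mg/mL in 250 mM sucrose/10 mM Tris-HCl pH 7.4 and pre-activated with 300 µM NADH; then diluted to 6 µg/mL in 50 mM potassium phosphate pH 7.4, 1 mM EDTA, 22 °C. Compounds (ethanol stocks) preincubated with particles 5 min on ice. Aerobic oxidation of 75 µM NADH followed at 340 nm; three experiments; IC50.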

[2] = biological target: T1, NADH-ubiquinone oxidoreductase chain 1; test: Inhibition of Bos taurus (beef) heart NAD1 assessed as NADH-ubiquinone oxidoreductase activity
In short: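 Complex I specific activity in NADH-activated beef heart submitochondrial particles (6 µg/mL; 50 mM potassium phosphate pH 7.4, 1 mM EDTA, 22 °C). Compound preincubated 5 min on ice. 75 µM NADH with 30 µM decylubiquinone as acceptor, plus 2 µM antimycin and 2 mM KCN to block downstream steps. NADH oxidation rate read at 340 nm; three assays; IC50.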

T1 sequence (P03887 whole entry): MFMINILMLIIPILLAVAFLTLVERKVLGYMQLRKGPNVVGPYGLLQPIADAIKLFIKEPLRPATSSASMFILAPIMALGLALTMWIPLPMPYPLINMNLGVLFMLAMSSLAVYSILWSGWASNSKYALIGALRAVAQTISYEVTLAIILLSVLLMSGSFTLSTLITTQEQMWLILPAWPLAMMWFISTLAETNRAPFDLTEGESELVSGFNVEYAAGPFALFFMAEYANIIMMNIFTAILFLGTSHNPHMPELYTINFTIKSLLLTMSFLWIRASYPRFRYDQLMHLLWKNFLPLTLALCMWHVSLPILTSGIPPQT

Row | SMILES | IC50 ([1]; read-out: IC50) | IC50 [2] | IC50 [1]
1 | CCCCCCCC(=O)C(C)C(=O)N1C=CCC1 (stereo not drawn) | 4.55 µM | – | –
2 | CCCCCCCCC(=O)CC(=O)c1ccc[nH]1 | 8.6 µM | 14.3 µM | –
3 | CCC(=O)C(C)C(=O)c1ccc[nH]1 (stereo not drawn) | – | – | Not Active
4 | CC(C(=O)C(C)c1cccc(Oc2ccccc2)c1)C(=O)N1C=CCC1 (single isomer, unassigned; diastereomer 1) | 3.92 µM | 6.57 µM | –
5 | C/C=C/CCCCC(=O)C(C)C(=O)N1C=CCC1 (stereo not drawn) | – | – | Not Active
6 | CC(C(=O)C(C)c1cccc(Oc2ccccc2)c1)C(=O)N1CC[C@H](O)C1 (single isomer, unassigned; diastereomer 2) | 36.3 µM | – | –
7 | CCCCCCCC1=C(C)C(=O)N2CC/C(=N\O)C2O1 (stereo not drawn) | 0.27 µM | 1.52 µM | –
8 | CC1=C(C(C)c2cccc(Oc3ccccc3)c2)OC2/C(=N/O)CCN2C1=O (stereo not drawn) | 0.92 µM | 3.44 µM | –
9 | CCC(=O)CC(=O)c1ccc[nH]1 | – | – | Not Active
10 | CC(C(=O)c1ccccc1)C(=O)c1ccc[nH]1 (stereo not drawn) | 214 µM | – | –
11 | CC1=C(C(C)c2cccc(Oc3ccccc3)c2)OC2C(O)CCN2C1=O (single isomer, unassigned; diastereomer 1) | 5.48 µM | 14.3 µM | –
12 | CC1=C(C(C)c2cccc(Oc3ccccc3)c2)OC2C(O)CCN2C1=O (single isomer, unassigned; diastereomer 2) | 3.13 µM | 11.9 µM | –
13 | CC(C(=O)N1C=CCC1)c1cccc(Oc2ccccc2)c1 (stereo not drawn) | 6.82 µM | – | –
14 | CC(C(=O)C(C)c1cccc(Oc2ccccc2)c1)C(=O)N1C=CCC1 (single isomer, unassigned; diastereomer 2) | 4.4 µM | 16.4 µM | –
15 | C/C=C/CCCCC1=C(C)C(=O)N2CC/C(=N\O)C2O1 (stereo not drawn) | – | – | Not Active
16 | CC(C(=O)C(C)c1cccc(Oc2ccccc2)c1)C(=O)N1CC[C@H](O)C1 (single isomer, unassigned; diastereomer 1) | 41.5 µM | – | –
